Only some compounds are listed: those with a hit (about 12% of all), similar ones and a draw of the others.
CHOP inh – inhibitors of CHOP induction in ER stress response; inhibition, % at 10 µM; CHO-K1 CHOP-promoter luciferase, tunicamycin-induced, 15-18 h; 220,000 compounds, 3.8% hits;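 active means compounds that reduced the stress-induced luciferase reporter signal by more than about 70% of percent inhibition, limit read from the data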
PKD1 inh – PKD1 (human) kinase inhibition; PKD1 kinase fluorescence polarization assay; Q15139; inhibition, % (concentration not given with the values); 200,000 compounds, 0.056% hits
Arbovirus anti – arbovirus infection inhibition. arbovirus infection cell-based antiviral screen. inhibition, % at 10 µM. 200,000 compounds, 0.37% hits. AID 1251; in the data active means inhibition above about 30%
Wee1 stabilizer – inhibitors of human Wee1 degradation | reporter increase, % at 5 µM | 220,000 compounds, 1.2% hits | HeLa Luc-Wee1K328M stability, luciferase luminescence; 100% = proteasome inhibitor MG132 effect | P30291;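 active means activation above the mean of all tested compounds plus 3 SD, set per screening run, cut at about 8.8% in these data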;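 further: cells exposed to compound for 20 h before luminescence read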
Rad51 HR inh – blocks human Rad51 in homologous recombination | Q06609 | hRad51 DNA strand exchange, fluorescence dequenching | inhibition, % at 10 µM | 200,000 compounds, 0.085% hits;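 active means inhibition above 40% at the single screening dose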
Target sequence (Q06609 whole entry, looked up): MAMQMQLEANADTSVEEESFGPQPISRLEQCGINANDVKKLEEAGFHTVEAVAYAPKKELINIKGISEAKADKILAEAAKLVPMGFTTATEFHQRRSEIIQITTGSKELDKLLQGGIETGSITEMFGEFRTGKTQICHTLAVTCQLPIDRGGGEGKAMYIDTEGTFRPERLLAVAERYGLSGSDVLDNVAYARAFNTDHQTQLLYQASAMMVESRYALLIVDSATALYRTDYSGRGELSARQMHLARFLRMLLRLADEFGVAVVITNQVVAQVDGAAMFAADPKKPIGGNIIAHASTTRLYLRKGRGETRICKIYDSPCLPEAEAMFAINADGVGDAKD
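Material: human Rad51–ssDNA filaments; Probe or stimulus: labelled 47-mer dsDNA for strand exchange; Doses: single 10 µM dose; Incubation: 37 °C 15-min filament assembly, 30-min compound preincubation, 15-min exchange; Technique: FRET fluorescence dequenching, excitation 485 nm, emission 520 nm; Measure: Fluorescence-based percent inhibition, control- and blank-normalised; Benchmarks: plate control and blank wells.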
Lmaj promast – reduces viability of Leishmania major promastigotes. 200,000 compounds, 9% hits. inhibition, % at 10 µM. resazurin fluorescence viability. AID 1063;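 further: promastigotes grown with compound for 44 hours at 28 °C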
A number is an active result; 0 = inactive; - = no result shown. Unless noted, no stated cut-off is given here; in the data, active means inhibition above about 50%; inactive means the rest.

SMILES	CHOP inh	PKD1 inh	Arbovirus anti	Wee1 stabilizer	Rad51 HR inh	Lmaj promast
CCC(=O)Nc1cc2nn(-c3ccc(C)cc3)nc2cc1C	91.4	0	0	0	0	0
C/C(=N\NC(=O)c1cccc(C)c1)c1cccc(NC(=O)c2ccco2)c1	0	0	0	0	0	83.4
CCOc1ccc(S(=O)(=O)Nc2cccc(C)c2)c2cccnc12	0	0	0	0	0	0
Cc1ccc(-c2ccc(/C=N/O)o2)cc1[N+](=O)[O-]	0	0	0	0	0	0
COc1cc(NC(=O)c2ncn[nH]2)cc(OC)c1OC	0	0	0	0	0	0
CCNC(=O)CC1C(=O)N(CC)C(=S)N1NC(=O)c1ccccc1 (stereo unspecified)	0	-	-	0	0	-
COC(=O)c1onc(-c2c(Cl)cccc2Cl)c1C(=O)OC	0	-	-	0	0	-
CC(=O)N/C(=C/c1ccc2c(c1)OCO2)C(=O)NCc1ccccc1	0	0	0	0	0	0
O=C(c1ccc2ccccc2c1)C1CCCN(S(=O)(=O)c2cccnc2)C1 (stereo unspecified)	0	0	0	0	0	0
CC(C)N1CCN(Cc2nc(-c3ccccc3)cs2)CC1CCO (stereo unspecified)	0	0	0	0	0	0
COc1cc(CNCc2cccs2)ccc1OCC(N)=O	0	0	0	0	0	0
Cc1ccc(Cl)cc1Nc1nc(-c2sc(NC(=O)C(C)(C)C)nc2C)cs1	0	0	0	0	0	96.7
CC(c1ccccc1)N1CC(C(=O)N2CCN(c3ccc(F)cc3)CC2)CC1=O (stereo unspecified)	0	0	0	0	0	0
CCOc1ccc(N2C(=O)/C(=C\c3ccc(OC)c(O)c3)S(=O)(=O)C2c2cccc([N+](=O)[O-])c2)cc1 (stereo unspecified)	0	0	0	0	0	0
CCOC(=O)c1cccc(NC(=O)Cn2cc3c(n2)CCC(C)C3)c1 (stereo unspecified)	83	0	0	0	0	0
Cc1ccnc(NC(=O)/C=C/c2ccccc2[N+](=O)[O-])c1	0	0	0	0	0	0
COc1ccc(C(=O)C2CCCN(C(=O)c3noc4c3CCCC4)C2)cc1F (stereo unspecified)	0	0	0	0	-	0
N#Cc1c(N2CCN(C(=O)c3ccccc3)CC2)nc(-c2ccccc2)c2c1CCCC2	72	0	0	0	0	75
C/C(=N/NC(=O)COc1cc(C)ccc1C(C)C)C(=O)O	0	0	0	0	0	0
COc1ccc(NS(=O)(=O)c2ccc(N3CCOCC3)c(NC(=O)c3ccc(OC)cc3)c2)cc1	0	0	0	0	0	82.2
COC(=O)c1c(NC(=O)CN2CCN(Cc3ccc4c(c3)OCO4)CC2)sc(C)c1C	80	0	0	0	0	0
Cc1ccc(NC(=S)N/N=C/c2ccc(Cl)c([N+](=O)[O-])c2)cc1	80	0	0	0	0	0
CCn1c(=NC(=O)c2ccc(S(=O)(=O)N(C)C)cc2)sc2cccc(OC)c21	0	0	0	0	0	70.5
Cc1cc(/C=C2\C(=N)N3N=C(C(C)C)SC3=NC2=O)c(C)n1Cc1ccccc1	0	-	-	0	0	-
Cc1cc(-c2ccccc2)nc2cc(C(=O)N(Cc3ccccc3)Cc3ccccc3)nn12	0	0	0	0	0	53
SMILES	CHOP inh	PKD1 inh	Arbovirus anti	Wee1 stabilizer	Rad51 HR inh	Lmaj promast
COc1ccc(C(=O)N/C(=C\c2ccco2)C(=O)NC2CCS(=O)(=O)C2)cc1 (stereo unspecified)	0	0	0	0	0	0
CCCOc1ccc(/C(O)=C2/C(=O)C(=O)N(CCCn3ccnc3)C2c2ccc(C)o2)cc1 (stereo unspecified)	0	-	-	9.7	0	-
Cc1ccc(C)c2[nH]c(=O)c(C(c3nnnn3C(C)(C)C)N3CC=C(c4ccc(F)cc4)CC3)cc12 (stereo unspecified)	0	0	0	0	0	97
Cc1noc(C)c1-c1nnc(-c2ccc(OC(F)(F)F)cc2)o1	0	-	-	0	0	-
O=C(c1ccco1)N1CCN(c2ccc(F)cc2)CC1	0	0	0	0	0	0
CCCCN(Cc1ccccc1)c1ncnc2nc[nH]c12	75.0	0	0	0	0	0
CC(C1CCN(Cc2cn(C)nc2-c2cccc(Cl)c2)CC1)N1CCOCC1 (stereo unspecified)	0	0	0	0	-	69
CC1CCN(CCOc2ccc(OCc3ccccc3)cc2)CC1	0	0	0	0	-	99
Cc1cc2nc(CCN(C(=S)NCC(C)C)C3CCCC3)[nH]c2cc1C	0	0	0	0	-	71.5
CCn1cc(S(=O)(=O)Nc2cc(F)ccc2C)cn1	0	0	0	0	0	0
CNc1nc(C23CC4CC(CC(C4)C2)C3)cs1	0	0	0	0	-	0
